Experimental data taken from ChEMBL document CHEMBL6134787, “Fexinidazole optimization: enhancing anti-leishmanial profile, metabolic stability and hERG safety” (RSC Med Chem, 2024).
The source made the active and inactive calls. The rule behind the calls is not given here.

What was measured:
Leishmania amazonensis [1] = test: Antileishmanial activity against wild type Leishmania amazonensis LV78 amastigotes infected in mouse peritoneal macrophage assessed as inhibition of parasite growth incubated for 72 hrs by giemsa staining based analysis; assay type: functional, organism-based
How it was run: (§1)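 Mouse peritoneal macrophages (1 × 10^5/well on coverslips, DMEM + 10% heat-inactivated FBS, penicillin/streptomycin) adhered overnight at 37 °C, 5% CO2. They were infected overnight with late-log promastigotes at a 20:1 parasite:macrophage ratio. Cells were then treated with compound for 72 h at 37 °C and Giemsa-stained. Amastigotes per 100 macrophages were counted to derive IC50; mean ± SD of 3–4 independent experiments.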

Leishmania donovani [2] = test: Antileishmanial activity against miltefosine resistant Leishmania donovani HU3MILR40 amastigotes infected in mouse peritoneal macrophage assessed as inhibition of parasite growth at 20 uM incubated for 72 hrs by giemsa staining based analysis; assay type: functional, organism-based
How it was run: (§2)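 Adherent mouse peritoneal macrophages on coverslips infected overnight with late-log HU3MILR40 promastigotes (40 parasites per macrophage), then exposed to compound at a single fixed concentration in DMEM + 10% FBS for 72 h at 37 °C. Giemsa-stained coverslips imaged at 1000×; amastigotes per 100 macrophages counted versus DMSO control; mean ± SD of three independent experiments, Student's t-test.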

[3] = Cytotoxicity against mouse L929 cells assessed as inhibition of cell growth incubated for 72 hrs by MTS assay; assay type: toxicity, cell-based
How it was run: (§3)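 Cells in DMEM + 10% heat-inactivated FBS with penicillin/streptomycin at 37 °C, 5% CO2. They were seeded at 1 × 10^4/well and incubated with a concentration series for 72 h at 37 °C. Viability was read by MTS/PMS assay at 490 nm and IC50 derived.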

Leishmania braziliensis [4] = test: Antileishmanial activity against wild type Leishmania braziliensis UA847 amastigotes infected in mouse peritoneal macrophage assessed as inhibition of parasite growth incubated for 72 hrs by giemsa staining based analysis; assay type: functional, organism-based; how it was run: as §1
Leishmania braziliensis [5] = test: Antileishmanial activity against wild type Leishmania braziliensis UA847 promastigotes […] assessed as inhibition of parasite growth incubated for 72 hrs by automatic microtiter plate reader analysis; assay type: functional, organism-based
How it was run: (§4)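 Promastigotes were grown in Schneider's medium (4 mM glutamine, gentamicin, 10% heat-inactivated FBS, pH 6.9, 27 °C). Cells were seeded at 1.5 × 10^5/well and exposed to a concentration series for 72 h at 27 °C.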

Leishmania amazonensis [6] = test: Antileishmanial activity against wild type Leishmania amazonensis LV78 promastigotes […] assessed as inhibition of parasite growth incubated for 72 hrs by automatic microtiter plate reader analysis; assay type: functional, organism-based; how it was run: as §4
RAW264.7 = test: Cytotoxicity against mouse RAW264.7 cells assessed as inhibition of cell growth incubated for 72 hrs by MTS assay; assay type: functional, cell-based; details: RAW264.7, 72 h; how it was run: as §3
Leishmania donovani [7] = test: Antileishmanial activity against wild type Leishmania donovani HU3 amastigotes infected in mouse peritoneal macrophage assessed as inhibition of parasite growth incubated for 72 hrs by giemsa staining based analysis; assay type: functional, organism-based
How it was run: (§5)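 Mouse peritoneal macrophages in DMEM + 10% heat-inactivated FBS, penicillin/streptomycin; 1 × 10^5 cells per well on coverslips, adhered overnight at 37 °C, 5% CO2, non-adherent cells washed off. Infected overnight with late-log promastigotes at parasite:macrophage 40:1. Compound exposure 72 h at 37 °C; Giemsa stain, amastigotes per 100 macrophages counted, IC50 derived; means ± SD of 3–4 independent experiments.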

Leishmania donovani [8] = test: Antileishmanial activity against miltefosine resistant Leishmania donovani HU3MILR40 promastigotes […] assessed as inhibition of parasite growth incubated for 72 hrs by automatic microtiter plate reader analysis; assay type: functional, organism-based
How it was run: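 Promastigote (free parasite) assay: Schneider's Drosophila medium with 4 mM glutamine, 25 μg mL−1 gentamicin, 10% heat-inactivated FBS, pH 6.9, 27 °C. 1.5 × 10^5 promastigotes per well exposed to a concentration series for 72 h at 27 °C.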

Leishmania donovani [9] = test: Antileishmanial activity against miltefosine resistant Leishmania donovani HU3MILR40 amastigotes infected in mouse peritoneal macrophage assessed as inhibition of parasite growth incubated for 72 hrs by giemsa staining based analysis; assay type: functional, organism-based; how it was run: as §5
Leishmania major = test: Antileishmanial activity against wild type Leishmania major FV1 promastigotes […] assessed as inhibition of parasite growth incubated for 72 hrs by automatic microtiter plate reader analysis; assay type: functional, organism-based; how it was run: as §4
Leishmania donovani [10] = test: Antileishmanial activity against wild type Leishmania donovani HU3 promastigotes […] assessed as inhibition of parasite growth incubated for 72 hrs by automatic microtiter plate reader analysis; assay type: functional, organism-based
[11] = Cytotoxicity against mouse peritoneal macrophage assessed as inhibition of cell growth incubated for 72 hrs by giemsa staining based analysis; assay type: toxicity; details: peritoneal macrophages
Leishmania donovani [12] = test: Antileishmanial activity against miltefosine resistant Leishmania donovani HU3MILR40 amastigotes infected in mouse peritoneal macrophage assessed as inhibition of parasite growth at 1.5 uM incubated for 72 hrs by giemsa staining based analysis; assay type: functional, organism-based; how it was run: as §2
hERG (KCNH2) = hERG (KCNH2) (Homo sapiens, UniProt Q12809); test: Inhibition of human ERG stably overexpressed in HEK293 cells assessed as remaining activity at 6 uM incubated for 30 mins by FLIPR assay; assay type: toxicity, cell-based; details: HEK293 cells stably overexpressing hERG, read-out: Activity
How it was run: (§6)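 HEK-293 cells stably expressing hERG, seeded at 60 000/well and grown 24 h. Compounds were added in DMSO (final 0.5%) and incubated 30 min in the dark. After 20 s baseline, Tl+ stimulus (3 mM) was added and fluorescence (ex 485/em 535 nm) recorded for 2.5 min.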

[13] = Metabolic stability in rat liver microsome assessed as compound remaining at 20 uM measured after 32 mins in presence of NADP and GSH by HPLC analysis; assay type: ADME; details: liver microsomes, read-out: Stability
How it was run: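 Rat liver microsomes (final 2 mg/mL) in 50 mM phosphate pH 7.4 with 0.3 mM NADP+, 5.3 mM glucose-6-phosphate, G6PDH, 10 mM MgCl2 and 5 mM EDTA. 20 μM compound added at 37 °C. Aliquots at 0, 16 and 32 min were quenched in ice-cold acetonitrile and centrifuged. HPLC peak area at 254/280 nm was expressed relative to 0 min.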

[14] = Hepatotoxicity against mouse TAMH cells assessed as cell viability at 7.8 to 125 uM incubated for 24 to 48 hrs by MTT assay; assay type: toxicity, cell-based; details: dose lower 7.8 µM, time lower 24 hrs, dose upper 125 µM, time upper 48 hrs, read-out: Activity
How it was run: (§7)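 TAMH mouse liver cells in FCS-free DMEM/F12 with 5% PANEXIN NTA, 10 mM nicotinamide and gentamicin. Seeded at 20 000/well and attached 24 h at 37 °C, 5% CO2. DMSO-diluted compounds were applied for 24 or 48 h. MTT was added for 4 h, formazan dissolved in DMSO and A570 read. Viability was background-corrected and expressed relative to DMSO controls; mean ± SD, ≥3 experiments.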

[15] = target: T1, Voltage-gated inwardly rectifying potassium channel KCNH2 (Homo sapiens, UniProt Q12809); test: Inhibition of human ERG stably overexpressed in HEK293 cells incubated for 30 mins by FLIPR assay; assay type: toxicity, cell-based; details: human, hek293, 0.5 h; time 30 min
[16] = Metabolic stability in rat liver S9 fraction assessed as compound remaining at 20 uM measured after 32 mins in presence of NADP and GSH by HPLC analysis; assay type: ADME, subcellular; details: read-out: Stability
How it was run: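 Rat liver S9 (final 4 mg/mL) in 50 mM phosphate pH 7.4 with NADPH-regenerating system (0.3 mM NADP+, 5.3 mM glucose-6-phosphate, G6PDH), 10 mM MgCl2 and 5 mM EDTA. Pre-warmed 10 min at 37 °C, then 20 μM compound and 5.5 μM GSH added. Samples taken at 0, 16 and 32 min were quenched in ice-cold acetonitrile. HPLC (254/280 nm) peak area was expressed relative to 0 min.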

[17] = Selectivity ratio of IC50 for cytotoxicity against mouse peritoneal macrophage assessed as inhibition of cell growth to IC50 for antileishmanial activity against miltefosine resistant Leishmania donovani HU3MILR40 amastigotes infected in mouse peritoneal macrophage assessed as inhibition of parasite growth; assay type: toxicity, cell-based; details: peritoneal macrophages, read-out: Ratio IC50
[18] = Hepatotoxicity against human HepG2 cells assessed as cell viability at 125 uM incubated for 48 hrs by MTT assay; assay type: toxicity, cell-based; details: hepg2, 48 h, 125 µM
How it was run: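 HEP-G2 cells in RPMI 1640 + 10% heat-inactivated FBS, penicillin/streptomycin. Seeded at 15 000/well and attached 24 h at 37 °C, 5% CO2. Compounds were serially diluted in DMSO, with 24 or 48 h exposure. MTT (2.5 mg/mL solution) was added for 4 h, formazan dissolved in DMSO and A570 read. Viability was background-corrected against DMSO-treated cell controls; mean ± SD, ≥3 experiments.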

[19] = Hepatotoxicity against mouse TAMH cells assessed as cell viability at 125 uM incubated for 48 hrs by MTT assay; assay type: toxicity, cell-based; how it was run: as §7
[20] = target: T1, Voltage-gated inwardly rectifying potassium channel KCNH2; test: Inhibition of human ERG stably overexpressed in HEK293 cells at 100 uM incubated for 30 mins by FLIPR assay; assay type: toxicity, cell-based; details: hek293, 0.5 h, 100 µM; how it was run: as §6

T1 sequence (Q12809 whole entry): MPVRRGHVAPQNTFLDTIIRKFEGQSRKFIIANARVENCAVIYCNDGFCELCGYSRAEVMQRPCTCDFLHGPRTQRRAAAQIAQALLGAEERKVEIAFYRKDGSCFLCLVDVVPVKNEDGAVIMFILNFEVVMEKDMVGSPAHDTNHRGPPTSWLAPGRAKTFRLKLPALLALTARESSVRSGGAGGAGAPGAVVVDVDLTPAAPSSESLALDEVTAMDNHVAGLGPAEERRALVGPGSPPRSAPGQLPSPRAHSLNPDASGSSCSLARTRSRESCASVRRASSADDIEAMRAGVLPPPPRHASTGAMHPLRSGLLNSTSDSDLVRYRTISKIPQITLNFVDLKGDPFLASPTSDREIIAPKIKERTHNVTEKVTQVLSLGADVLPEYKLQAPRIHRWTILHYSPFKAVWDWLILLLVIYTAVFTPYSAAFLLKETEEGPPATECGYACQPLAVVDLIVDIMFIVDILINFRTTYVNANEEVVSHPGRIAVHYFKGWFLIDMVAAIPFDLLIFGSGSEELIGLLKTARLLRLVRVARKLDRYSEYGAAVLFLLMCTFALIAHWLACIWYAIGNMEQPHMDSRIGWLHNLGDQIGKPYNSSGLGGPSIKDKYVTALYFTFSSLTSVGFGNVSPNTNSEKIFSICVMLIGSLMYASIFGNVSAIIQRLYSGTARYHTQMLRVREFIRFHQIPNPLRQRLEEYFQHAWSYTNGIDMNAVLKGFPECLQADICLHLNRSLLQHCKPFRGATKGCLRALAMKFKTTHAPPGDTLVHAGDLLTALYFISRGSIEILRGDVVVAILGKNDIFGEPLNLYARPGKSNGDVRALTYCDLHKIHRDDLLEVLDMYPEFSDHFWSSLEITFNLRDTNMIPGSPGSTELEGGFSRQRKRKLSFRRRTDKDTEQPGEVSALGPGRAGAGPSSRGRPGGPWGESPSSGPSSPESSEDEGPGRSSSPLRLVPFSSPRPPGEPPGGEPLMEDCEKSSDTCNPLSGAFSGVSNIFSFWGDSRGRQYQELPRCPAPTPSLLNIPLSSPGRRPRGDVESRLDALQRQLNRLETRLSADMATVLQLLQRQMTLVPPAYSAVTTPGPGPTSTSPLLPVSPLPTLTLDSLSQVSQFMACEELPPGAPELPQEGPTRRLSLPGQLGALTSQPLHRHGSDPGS
Chain of hERG (KCNH2) (Q12809 whole entry): as above

## CCCCCCCCCCCCCCCCOP(=O)([O-])OCC[N+](C)(C)C [MILTEFOSINE]
Leishmania amazonensis [1]
  IC50: 9.6 µM
Leishmania donovani [2]
  Activity: inactive
[3]
  IC50 at 72 h: 81.5 µM
Leishmania braziliensis [4]
  IC50: 3.2 µM
Leishmania braziliensis [5]
  IC50: 17.8 µM
Leishmania amazonensis [6]
  IC50: 22 µM
RAW264.7
  IC50: 9.9 µM
Leishmania donovani [7]
  IC50: 2.7 µM
Leishmania donovani [8]
  IC50: > 40 µM
Leishmania donovani [9]
  IC50: > 20 µM
Leishmania major
  IC50: 7 µM
Leishmania donovani [10]
  IC50: 6.9 µM
[11]
  IC50 at 72 h: > 40 µM

## CSc1ccc(OCC2Cn3cc([N+](=O)[O-])nc3O2)cc1 (racemic)
Leishmania amazonensis [1]
  IC50: 0.7 µM
Leishmania donovani [12]
  Activity: Active
[3]
  IC50 at 72 h: > 100 µM
Leishmania braziliensis [4]
  IC50: 0.7 µM
Leishmania braziliensis [5]
  IC50: 1.5 µM
Leishmania amazonensis [6]
  IC50: 1.8 µM
RAW264.7
  IC50: > 100 µM
hERG (KCNH2)
  activity at 0.5 h, 6 µM: 81%
[13]
  remaining at 32 min, 20 µM: 55.8%
[14]
  viability at up to 125 µM: > 50%
Leishmania donovani [7]
  IC50: 0.3 µM
[15]
  IC25: 2.9 µM
Leishmania donovani [8]
  IC50: 0.4 µM
[16]
  remaining at 32 min, 20 µM: 90.4%
Leishmania donovani [9]
  IC50: 0.4 µM
[17]
  selectivity ratio: > 250
Leishmania major
  IC50: 3.4 µM
Leishmania donovani [10]
  IC50: 1 µM
[11]
  IC50 at 72 h: > 100 µM

## Cn1c([N+](=O)[O-])cnc1COc1ccc([S+](C)[O-])cc1 (stereo not given) [FEXINIDAZOLE SULFOXIDE]
[18]
  Activity: Non-toxic
[19]
  Activity: Non-toxic
[3]
  IC50 at 72 h: > 100 µM
Leishmania braziliensis [5]
  IC50: 4.3 µM
Leishmania amazonensis [6]
  IC50: 7.8 µM
RAW264.7
  IC50: > 100 µM
[20]
  inhibition (INH): Not_active
[13]
  remaining at 32 min, 20 µM: 100%
[14]
  viability at up to 125 µM: > 50%
[15]
  IC25: > 100 µM
Leishmania donovani [8]
  IC50: 4.3 µM
[16]
  remaining at 32 min, 20 µM: 100%
Leishmania major
  IC50: 1.4 µM
Leishmania donovani [10]
  IC50: 3.4 µM

## CSc1ccc(OC[C@@H]2Cn3cc([N+](=O)[O-])nc3O2)cc1
Leishmania amazonensis [1]
  IC50: 0.6 µM
Leishmania donovani [12]
  Activity: Active
[3]
  IC50 at 72 h: > 92.2 µM
Leishmania braziliensis [4]
  IC50: 0.5 µM
Leishmania braziliensis [5]
  IC50: 1.4 µM
Leishmania amazonensis [6]
  IC50: 1.2 µM
RAW264.7
  IC50: > 68.5 µM
hERG (KCNH2)
  activity at 0.5 h, 6 µM: 87%
[13]
  remaining at 32 min, 20 µM: 67.5%
[14]
  viability at up to 125 µM: > 50%
Leishmania donovani [7]
  IC50: 0.4 µM
[15]
  IC25: > 6.2 µM
Leishmania donovani [8]
  IC50: 0.5 µM
[16]
  remaining at 32 min, 20 µM: 97%
Leishmania donovani [9]
  IC50: 0.4 µM
[17]
  selectivity ratio: > 220
Leishmania major
  IC50: 3.1 µM
Leishmania donovani [10]
  IC50: 1.1 µM
[11]
  IC50 at 72 h: > 88 µM
